Bioassay records: PubChem, Broad Institute
CAL PDZ FP-1: blocks peptide binding to human CAL PDZ domain | purified CAL PDZ, TMR-peptide fluorescence polarization, 1 h | Q9HD26 | hit rate 0.02% among 330,000 | inhibition, % at 20 µM;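 active = highest replicate inhibition of at least 40%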
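material = purified tagged CAL PDZ domain construct (CerCALP) | compound dosing = 20 µM, one dose | times = 1 h at RT | measured by = fluorescence polarization from S- and P-plane intensities, G-factor corrected | read-out = inhibition from polarization loss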
SR-BI uptake up: enhances SR-BI lipid uptake from DiI-HDL. CHO ldlA[mSR-BI] cells, DiI-HDL uptake fluorescence, 3 h; 100 = double the neutral-control signal. activation, % at 12.5 µM. hit rate 0.096% among 320,000. AID 504775;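 active = mean replicate activation of at least 60% and every replicate at or above 60%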
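System: CHO ldlA[mSR-BI] cells / Medium: HEPES-buffered (25 mM, pH 7.4) F12 plus 0.5% BSA / Probe or stimulus: labelled HDL, 10 µg/mL / Doses: single compound concentration, delivered by pin transfer / Schedule: 3 h, 37 °C / Measured by: DiI fluorescence, bottom read / Measure: cell-associated DiI fluorescence as measure of HDL uptake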
CAL PDZ FP-2: inhibitors of human CAL PDZ peptide binding | AID 602252 | inhibition, % at 24.9 µM | hit rate 0.92% among 300,000 | purified CAL PDZ, TMR-peptide fluorescence polarization, 1 h;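 active = mean inhibition of at least 30% with at least half of replicates also reaching 30%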
miR122 inh: miR-122 inhibition in Huh7 cells; hit rate 0.3% among 340,000; Huh7 miR-122 Renilla luciferase sensor, 48 h; neutral wells = 0, positive control = 100; activation (reporter increase), % at 12.5 µM;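 active = mean replicate activation score at least 90 and every replicate individually at or above 90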;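 note: higher luciferase means less miR-122 activity so hits act as miR-122 inhibitors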
ARNT-TACC3 inh: ARNT/TACC3 interaction disruption | hit rate 0.66% among 390,000 | inhibition, % at 9.99 µM | AID 623870 | AlphaScreen His-ARNT PAS-B/GST-TACC3 binding, luminescence; TACC3 fragment carries E629A point mutation | Q9Y6A5;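 active = mean inhibition of replicates at least 50% and at least half of replicates each reaching 50%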
SR-BI HDL uptake: inhibitors of mouse SR-BI mediated HDL lipid uptake; Q61009; ldlA[mSR-BI] CHO cells, DiI-HDL uptake fluorescence, 3 h; inhibition, % at 12.5 µM; hit rate 0.96% among 320,000;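 active = mean replicate inhibition of at least 70% and a set share of replicates each scoring 70 or more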
Target sequence (Q61009 whole entry, looked up): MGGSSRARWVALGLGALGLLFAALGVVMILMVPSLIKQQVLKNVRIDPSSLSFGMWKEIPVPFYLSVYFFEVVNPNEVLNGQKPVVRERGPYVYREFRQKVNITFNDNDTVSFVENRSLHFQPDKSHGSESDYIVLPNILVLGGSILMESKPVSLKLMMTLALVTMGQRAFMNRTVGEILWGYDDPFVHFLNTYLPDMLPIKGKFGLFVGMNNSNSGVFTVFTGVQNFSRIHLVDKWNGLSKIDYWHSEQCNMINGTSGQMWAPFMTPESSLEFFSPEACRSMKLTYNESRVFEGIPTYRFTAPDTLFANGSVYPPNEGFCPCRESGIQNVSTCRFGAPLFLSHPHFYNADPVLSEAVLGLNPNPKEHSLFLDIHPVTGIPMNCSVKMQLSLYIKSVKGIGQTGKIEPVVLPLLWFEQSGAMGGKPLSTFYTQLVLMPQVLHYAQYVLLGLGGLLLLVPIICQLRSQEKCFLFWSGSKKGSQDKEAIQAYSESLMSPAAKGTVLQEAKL
Hits are given with their value; [ ] = remark or other dose. In the library only some 2.1% were active in any assay of this set; here they are far more common.

Screening COc1cc(NS(=O)(=O)c2ccc(NC(=S)NC(=O)c3ccco3)cc2)nc(OC)n1 returned CAL PDZ FP-1 inactive, SR-BI uptake up inactive, CAL PDZ FP-2 inactive, miR122 inh 243, ARNT-TACC3 inh inactive and SR-BI HDL uptake inactive.
For CC12CN3CC(C)(CN(C1)C3c1ccc(Cl)cc1Cl)C2O (stereo not drawn) the results were CAL PDZ FP-1 inactive, SR-BI uptake up 79, CAL PDZ FP-2 inactive, miR122 inh inactive, ARNT-TACC3 inh inactive and SR-BI HDL uptake inactive.
Screening O=C(NCCN1CCN(C(=O)c2ccccc2Cl)CC1)C(=O)NCc1ccccc1 returned CAL PDZ FP-1 inactive, SR-BI uptake up inactive, CAL PDZ FP-2 48, ARNT-TACC3 inh inactive and SR-BI HDL uptake inactive.
Screening COc1ccc(-c2sc3ccc(OC)cc3c2-c2ccc(OC)c(F)c2)cc1 returned CAL PDZ FP-1 inactive, SR-BI uptake up inactive, CAL PDZ FP-2 inactive, miR122 inh inactive, ARNT-TACC3 inh inactive and SR-BI HDL uptake inactive.
Screening Cc1ccc(S(=O)(=O)Nc2ccc3c(c2)C(=O)N([C@@H](C)CO)C[C@H](C)[C@H](CN(C)C)OCCCC[C@@H](C)O3)cc1 returned miR122 inh inactive.
For Cn1cccc1-c1nc2ccc([N+](=O)[O-])cc2[nH]1 the results were CAL PDZ FP-1 inactive, SR-BI uptake up inactive, CAL PDZ FP-2 inactive, miR122 inh inactive, ARNT-TACC3 inh inactive and SR-BI HDL uptake inactive.
`Cn1c(/C=C(\C#N)C(N)=S)ccc1-c1ccc(Br)cc1` gave CAL PDZ FP-1 inactive, SR-BI uptake up inactive, ARNT-TACC3 inh inactive and SR-BI HDL uptake 74.
`O=C(C[C@H]1CC[C@@H](NC(=O)C2CC2)[C@@H](CO)O1)NC1CCC1` gave miR122 inh inactive and ARNT-TACC3 inh inactive.
For COc1cccc(CNS(=O)(=O)c2cc(CN3C(=O)c4cccnc4C3=O)ccc2OC)c1 the results were CAL PDZ FP-1 inactive, SR-BI uptake up inactive, CAL PDZ FP-2 inactive, miR122 inh inactive, ARNT-TACC3 inh 50 and SR-BI HDL uptake inactive.
COc1ccc(NC(=O)Nc2ccc3c(c2)C(=O)N([C@H](C)CO)C[C@H](C)[C@@H](CN(C)C(=O)Nc2cccc4ccccc24)OCCCC[C@@H](C)O3)cc1 was read as miR122 inh inactive and ARNT-TACC3 inh inactive.
CCCCCC(=O)NNC(=S)NC(C)=O was read as CAL PDZ FP-1 inactive, SR-BI uptake up inactive, CAL PDZ FP-2 inactive, ARNT-TACC3 inh 71 and SR-BI HDL uptake inactive.
C[C@@H]1CN([C@@H](C)CO)C(=O)c2cc(C3=CCCCC3)cnc2O[C@H]1CN(C)C(=O)Nc1ccc(F)cc1 was read as miR122 inh inactive and ARNT-TACC3 inh inactive.
C[C@@H]1CN([C@@H](C)CO)C(=O)c2cc(NC(=O)C3CCCCC3)ccc2O[C@H]1CN(C)C(=O)NC1CCCCC1 was read as miR122 inh inactive and ARNT-TACC3 inh inactive.
Screening O=C(Cc1cccs1)N1CCN(S(=O)(=O)c2ccc(Br)cc2)CC1 returned CAL PDZ FP-1 inactive, SR-BI uptake up 195, CAL PDZ FP-2 inactive, miR122 inh inactive and SR-BI HDL uptake inactive.
Screening O=C(C[C@@H]1C=C[C@H](NC(=O)c2cccc(F)c2)[C@H](CO)O1)NCc1ccccc1 returned miR122 inh inactive and ARNT-TACC3 inh inactive.
CCCNC(=O)C[C@@H]1CC[C@@H]2[C@@H](COc3ccc(NC(=O)NCC)cc3C(=O)N2C)O1 was read as miR122 inh inactive and ARNT-TACC3 inh inactive.
Screening CCCCNS(=O)(=O)c1ccc2nc(SCC(=O)Nc3sccc3C#N)[nH]c2c1 returned SR-BI uptake up inactive, CAL PDZ FP-2 35.3, miR122 inh 202.3, ARNT-TACC3 inh inactive and SR-BI HDL uptake inactive.
Screening Cc1c(O)ccc(/C(Cc2ccc3ccccc3n2)=N\O)c1O returned CAL PDZ FP-1 inactive, SR-BI uptake up inactive, CAL PDZ FP-2 inactive, miR122 inh inactive, ARNT-TACC3 inh inactive and SR-BI HDL uptake inactive.
COc1cc2c(cc1OC)-c1cc(NC3CCCC3)nc(=O)n1CC2 was read as CAL PDZ FP-1 inactive, SR-BI uptake up inactive, CAL PDZ FP-2 inactive, miR122 inh inactive, ARNT-TACC3 inh inactive and SR-BI HDL uptake inactive.
`S=C(N/N=C/c1ccc2ncccc2c1)Nc1ccccc1` gave CAL PDZ FP-1 inactive, SR-BI uptake up inactive, CAL PDZ FP-2 33, ARNT-TACC3 inh inactive and SR-BI HDL uptake inactive.
For COc1ccc(Cl)cc1N/C(N)=N/c1nc(CSc2ccc(C)cc2)cc(=O)[nH]1 the results were CAL PDZ FP-1 inactive, SR-BI uptake up inactive, miR122 inh inactive, ARNT-TACC3 inh inactive and SR-BI HDL uptake inactive.
Screening Cc1noc(C)c1S(=O)(=O)N1CCN(S(=O)(=O)c2ccccc2C#N)CC1 returned CAL PDZ FP-1 inactive, CAL PDZ FP-2 34, miR122 inh inactive and ARNT-TACC3 inh inactive.
COc1cc(NS(=O)(=O)c2csc(C(N)=O)c2)cc(OC)c1 was read as CAL PDZ FP-1 inactive, SR-BI uptake up inactive, CAL PDZ FP-2 inactive, miR122 inh 99, ARNT-TACC3 inh inactive and SR-BI HDL uptake inactive.
For CCOc1ccc(/C=N/NC(=O)Cc2csc(Nc3cccc(C(F)(F)F)c3)n2)cc1 the results were CAL PDZ FP-1 inactive, SR-BI uptake up inactive, CAL PDZ FP-2 inactive, miR122 inh inactive, ARNT-TACC3 inh inactive and SR-BI HDL uptake 77.
Screening CCOc1ccccc1Nc1nnc(SCC(=O)Nc2nc(-c3ccc(OC)cc3)cs2)s1 returned CAL PDZ FP-1 inactive, SR-BI uptake up inactive, CAL PDZ FP-2 inactive, miR122 inh inactive, ARNT-TACC3 inh inactive and SR-BI HDL uptake 76.1.
CC(Oc1ccc2c(c1)c1ccnc3c4ccccc4c(=O)n2c13)C(=O)NCCN1CCOCC1 (stereo not drawn) was read as CAL PDZ FP-1 inactive, SR-BI uptake up inactive, CAL PDZ FP-2 inactive, miR122 inh inactive, ARNT-TACC3 inh 48 and SR-BI HDL uptake inactive.
For COc1ccc(C)cc1S(=O)(=O)NC1CCCCCC1 the results were CAL PDZ FP-1 inactive, SR-BI uptake up inactive, CAL PDZ FP-2 inactive, miR122 inh 101.0, ARNT-TACC3 inh inactive and SR-BI HDL uptake inactive.
For CCC(=O)N[C@H]1CC[C@@H](CC(=O)NCC2CCCCC2)O[C@@H]1CO the results were miR122 inh inactive and ARNT-TACC3 inh inactive.
Cc1ccccc1-n1c(SCC(=O)N/N=C/C=C/c2ccccc2[N+](=O)[O-])nc2ccccc2c1=O was read as CAL PDZ FP-1 inactive, SR-BI uptake up inactive, CAL PDZ FP-2 inactive, ARNT-TACC3 inh inactive and SR-BI HDL uptake 79.
O=C(C[C@@H]1C[C@@H]2c3cc(NC(=O)Nc4ccc(C(F)(F)F)cc4)ccc3O[C@@H]2[C@H](CO)O1)NCCc1ccccc1 was read as miR122 inh inactive and ARNT-TACC3 inh inactive.
Screening Cc1noc(C)c1S(=O)(=O)N(C)C[C@@H]1Oc2ccc(NC(=O)Cc3ccccc3)cc2CC(=O)N([C@@H](C)CO)C[C@@H]1C returned miR122 inh inactive and ARNT-TACC3 inh inactive.
Screening O=C(C[C@@H]1C[C@H]2c3cc(NC(=O)CC4CC4)ccc3O[C@H]2[C@H](CO)O1)NCc1ccc2c(c1)OCO2 returned miR122 inh inactive and ARNT-TACC3 inh inactive.
